ERAP1 HTS inh = human ERAP1 aminopeptidase inhibitors, primary screen, biochemical, single point, plate reader; recombinant ERAP1, Leu-AMC fluorescence, 60 min; Endoplasmic reticulum aminopeptidase 1 (Homo sapiens), Q9NZ08; inhibition, % at 10.7 µM; 340,000 tested, 0.15% active; AID 652197, 2013;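 active = mean replicate inhibition of at least 30%, or all replicates individually reaching that 30% level; inactive = mean below 30% and not every replicate reaching it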
Target sequence (Q9NZ08 whole entry, looked up): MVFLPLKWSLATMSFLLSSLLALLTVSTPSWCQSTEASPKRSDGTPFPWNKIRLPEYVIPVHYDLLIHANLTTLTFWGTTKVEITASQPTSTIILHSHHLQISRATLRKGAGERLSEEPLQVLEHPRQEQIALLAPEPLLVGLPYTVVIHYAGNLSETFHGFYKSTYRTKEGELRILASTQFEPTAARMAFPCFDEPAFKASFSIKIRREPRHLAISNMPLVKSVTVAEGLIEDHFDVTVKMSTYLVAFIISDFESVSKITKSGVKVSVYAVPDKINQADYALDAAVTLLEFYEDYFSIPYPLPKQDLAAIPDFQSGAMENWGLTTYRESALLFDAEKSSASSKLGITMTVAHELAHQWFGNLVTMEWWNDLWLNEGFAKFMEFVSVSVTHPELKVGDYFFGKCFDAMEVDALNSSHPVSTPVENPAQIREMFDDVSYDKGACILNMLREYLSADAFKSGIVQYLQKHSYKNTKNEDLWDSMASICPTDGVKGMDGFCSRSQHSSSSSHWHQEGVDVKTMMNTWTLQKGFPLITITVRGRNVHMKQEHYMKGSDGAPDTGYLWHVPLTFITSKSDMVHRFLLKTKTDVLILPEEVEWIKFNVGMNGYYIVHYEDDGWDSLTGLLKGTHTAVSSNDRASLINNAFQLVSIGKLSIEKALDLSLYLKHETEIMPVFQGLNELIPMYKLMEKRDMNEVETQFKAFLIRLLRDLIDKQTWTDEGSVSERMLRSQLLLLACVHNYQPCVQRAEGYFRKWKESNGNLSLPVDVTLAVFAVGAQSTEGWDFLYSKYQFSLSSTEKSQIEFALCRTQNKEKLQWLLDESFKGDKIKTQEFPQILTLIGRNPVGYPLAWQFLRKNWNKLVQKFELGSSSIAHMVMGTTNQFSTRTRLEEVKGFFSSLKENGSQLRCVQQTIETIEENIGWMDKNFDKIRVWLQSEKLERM
S100A4 MyoIIA = inhibitors of S100A4-myosin IIA peptide binding, primary screen, biochemical, fluorescence polarization, TAMRA-MyoIIA peptide; inhibition, % at 10.7 µM; AID 652163, 2013; Protein S100-A4 (Homo sapiens), P26447; 360,000 tested, 0.14% active;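 active = mean inhibition of at least 70% across replicates, with every replicate also reaching that level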
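assay system = human S100A4 monomer with TAMRA-labelled myosin IIA peptide | also added = labelled myosin peptide probe, 5 nM | incubation = 5 min between mix addition and reading | control set = DMSO and TFP controls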
CASP6 VEID inh = human caspase-6 inhibitors, primary screen, biochemical, VEID-R110 fluorescence, single point, set 2 | P55212 | inhibition, % at 12.5 µM | 350,000 tested, 0.53% active | AID 686996, 2013 | purified caspase-6, Z-VEID-R110 cleavage fluorescence;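 active = mean inhibition across replicates at least about 35%, with every replicate also reaching that limit, limit read from the data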
PGC1a acetyl inh = inhibitors of PGC1a acetylation signal, primary screen, cell-based, U2OS, AlphaScreen, inhibitor mode. AlphaScreen anti-acetyl-lysine; with virally co-expressed GCN5 acetyltransferase. inhibition, % at 15.6 µM. 350,000 tested, 0.17% active. AID 651687, 2012;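 active = every replicate shows inhibition of at least 40%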
ARNT TACC3 PPI = disruptors of ARNT/TACC3 protein interaction, primary screen, biochemical, AlphaScreen, single concentration; 390,000 tested, 0.66% active; inhibition, % at 9.99 µM; AlphaScreen His-ARNT PAS-B/GST-TACC3 binding, luminescence; TACC3 fragment carries E629A point mutation; Transforming acidic coiled-coil-containing protein 3 (Homo sapiens), Q9Y6A5; AID 623870, 2012;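 active = mean inhibition of replicates at least 50% and at least half of replicates each reaching 50%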
Ecoli rRNA inh = reduced GFP signal of wild-type E. coli, primary screen, bacterial rRNA inhibitor project, GFP/RFP fluorescence, OD600, single point | E. coli WT GFP vs humanized-ribosome RFP mutants, 24 h; stronger effect = lower value; DMSO median 0, no signal -100 | GFP signal change (wild-type ribosome), % (concentration not given with the values) | 350,000 tested, 1.6% active;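 active = significant combined selectivity score with lowered wild-type GFP, culture density cut under 30%, mutant RFP and density less affected; inactive = any of these conditions unmet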
AlphaScreen ctr = AlphaScreen signal interference compounds, dose response, artefact control for ARNT-TACC3 interaction inhibitor project, biochemical, luminescence, cherry-pick; 1,200 tested, 50% active; His-ARNT PASB-GST AlphaScreen artifact counter-screen; AC50, µM (highest dose often 68 µM); shares compounds with ARNT TACC3 PPI;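 active = every separate test run was called active for a drop in luminescence, with AC50 within twice the top valid dose, actives reach about 71 µM in these data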
Each line names hits and unclear results; the compound was inactive in the other large screens (follow-up assays come after a bar, where shown). An excerpt weighted towards active compounds, which were near 2.4% of everything screened.

CN(C)S(=O)(=O)c1cccc(NC(=O)CSc2cccc3cccnc23)c1	ARNT TACC3 PPI 65 (no result: PGC1a acetyl inh) | AlphaScreen ctr 12µM
COC(=O)c1c(N)n(-c2ccc(NC(C)=O)cc2)c2nc3ccccc3nc12	ARNT TACC3 PPI 14 (no result: ERAP1 HTS inh, S100A4 MyoIIA, CASP6 VEID inh, Ecoli rRNA inh) | AlphaScreen ctr inactive
O=C(CSc1nnc(-c2ccccn2)o1)Nc1ccccc1C(F)(F)F	ARNT TACC3 PPI 55 | AlphaScreen ctr inactive
CCOc1cc2c(C#N)c(N3CCOCC3)nc(N)c2c(N)n1	ARNT TACC3 PPI 30 (no result: ERAP1 HTS inh, S100A4 MyoIIA, CASP6 VEID inh, Ecoli rRNA inh) | AlphaScreen ctr inactive
COCC(=O)NCc1ccc2c(c1)cc(C)n2C	none
O=C(O)c1nn2c(C(F)(F)F)cc(-c3cccs3)nc2c1Cl	Ecoli rRNA inh -19.7 (no result: PGC1a acetyl inh)
CCc1nc2ccc(C(=O)NCCOc3ccc(OC)cc3)cn2c1N(C)Cc1ccc(N(C)C)cc1	Ecoli rRNA inh -23.4 (no result: PGC1a acetyl inh, ARNT TACC3 PPI)
COCCNC(=O)c1c(N)n(-c2ccccc2)c2nc3ccccc3nc12	none (no result: ERAP1 HTS inh, S100A4 MyoIIA, CASP6 VEID inh, Ecoli rRNA inh)
CCCNC(=O)C[C@H]1CC[C@@H]2[C@@H](COc3ccc(NC(=O)Nc4cccc(C)c4)cc3C(=O)N2C)O1	S100A4 MyoIIA inconclusive
C[C@@H]1CCCCO[C@@H](CN(C)Cc2ccccc2)[C@@H](C)CN([C@@H](C)CO)C(=O)c2cc(NC(=O)CCCN(C)C)ccc2O1	none
CCCNC(=O)[C@@H]1[C@@H](CO)[C@@H]2Cn3c(ccc(-c4ccccc4)c3=O)[C@H]1N2Cc1ccccc1F	none (no result: PGC1a acetyl inh)
C[C@@H]1CN([C@@H](C)CO)C(=O)c2cccc(NC(=O)c3cnccn3)c2O[C@H]1CN(C)Cc1ccc(Cl)c(Cl)c1	ERAP1 HTS inh 31.8
CCCCCCC(=O)Nc1cc2c(C)cc(=O)oc2cc1C	none (no result: ERAP1 HTS inh, S100A4 MyoIIA, CASP6 VEID inh, Ecoli rRNA inh)
COc1ccc(NC(=O)N(C)C[C@@H]2Oc3ncc(C#CC(C)(C)O)cc3C(=O)N([C@H](C)CO)C[C@@H]2C)cc1	S100A4 MyoIIA 112
CCOC(=O)/C(=N\Nc1ccccc1)S(=O)(=O)c1ccccc1	none
CCOc1ccccc1NC(=O)CN(c1ccc(OC)cc1)S(=O)(=O)c1c(C)[nH]c(=O)[nH]c1=O	ARNT TACC3 PPI 55 | AlphaScreen ctr 29µM
COc1cc(/C=C2\S/C(=N/S(=O)(=O)c3ccccc3)NC2=O)c([N+](=O)[O-])cc1OC	ARNT TACC3 PPI 9.7 (no result: ERAP1 HTS inh, S100A4 MyoIIA, CASP6 VEID inh, Ecoli rRNA inh) | AlphaScreen ctr inactive
Oc1ccc(CNC2Cc3ccccc3C2)c2cccnc12	none (no result: ERAP1 HTS inh, S100A4 MyoIIA, CASP6 VEID inh, PGC1a acetyl inh, ARNT TACC3 PPI, Ecoli rRNA inh) | AlphaScreen ctr 2.4µM
CC(C)Oc1cccc(C(=O)NC(=S)Nc2cccc(NC(=O)c3ccccc3Cl)c2)c1	ARNT TACC3 PPI 49 (no result: Ecoli rRNA inh)
COc1ccc(OC)c(-c2csc(NC(=O)CN3C(=O)NC4(CCCC4)C3=O)n2)c1	Ecoli rRNA inh -25 (no result: PGC1a acetyl inh)
O=C(N/N=C/c1ccc(F)cc1)c1ccccc1	none (no result: PGC1a acetyl inh, ARNT TACC3 PPI)
O=C(O)CSc1cccc2cccnc12	ARNT TACC3 PPI 60 | AlphaScreen ctr inactive
O=C(CN1CCCc2ccccc21)N/N=C/c1ccc(O)cc1O	Ecoli rRNA inh -15 (no result: PGC1a acetyl inh)
Cc1nc2ccc(Cl)cc2c(-c2ccccc2)c1C(=O)N(C)C	none
COc1ccc2c(c1)Sc1ccccc1N2	none (no result: PGC1a acetyl inh)
O=C(O)CN1C(=O)/C(=C\c2cccc(OCc3ccccc3)c2)SC1=S	none (no result: PGC1a acetyl inh)
C[C@H]1CN([C@@H](C)CO)C(=O)c2cc(C#Cc3cccnc3)cnc2O[C@H]1CN(C)Cc1ccncc1	none (no result: ERAP1 HTS inh, S100A4 MyoIIA, CASP6 VEID inh)
O=C(NCc1ccccn1)c1ccc(/C=N/O)nc1	ARNT TACC3 PPI 38 (no result: ERAP1 HTS inh, S100A4 MyoIIA, CASP6 VEID inh, Ecoli rRNA inh)
O=C(CSc1n[nH]c(-c2cccs2)n1)NC1CCS(=O)(=O)C1 (stereo not drawn)	ERAP1 HTS inh 35 (no result: PGC1a acetyl inh, ARNT TACC3 PPI)
CC1C/C(=C/c2ccncc2)C(=O)/C(=C/c2ccncc2)C1 (stereo not drawn)	Ecoli rRNA inh -22
COc1ccc(-c2cc(C(=O)Nc3ccc(S(=O)(=O)Nc4ncccn4)cc3)c3ccccc3n2)cc1	none
CC1=CC(C)(C)N(C(=O)C(C)N2C(=O)c3ccccc3C2=O)c2ccc(C)cc21 (stereo not drawn)	ARNT TACC3 PPI active (no result: ERAP1 HTS inh, S100A4 MyoIIA, CASP6 VEID inh, PGC1a acetyl inh, Ecoli rRNA inh) | AlphaScreen ctr inactive
CCOC(=O)/C(=N/Nc1ccccc1OC)N1CCCc2ccccc21	ARNT TACC3 PPI 34 (no result: Ecoli rRNA inh) | AlphaScreen ctr 44µM
COC(=O)C1=C(C)OC(N)=C(C#N)C1c1ccccc1 (stereo not drawn)	none (no result: ERAP1 HTS inh, S100A4 MyoIIA, CASP6 VEID inh, Ecoli rRNA inh)
CCOc1cc(/C=N/Nc2ncc(C)c(=O)[nH]2)ccc1O	ARNT TACC3 PPI 54 (no result: PGC1a acetyl inh) | AlphaScreen ctr inactive
Cc1[nH][nH]c(=O)c1C(c1ccc(Cl)cc1)c1c(C)[nH][nH]c1=O	ARNT TACC3 PPI 18 | AlphaScreen ctr inactive
O=C1c2ccccc2[C@@H]2C[C@@H](O)[C@H](Nc3cccc4ccccc34)CCN12	CASP6 VEID inh 39 (no result: PGC1a acetyl inh)
CCCOCc1ccc(O)c2ncccc12	none
C#CCOCCOCCOCCNc1nc(N2CCN(C(=O)[C@H](CCC(=O)O)n3cc(C(N)CC(C)C)nn3)CC2)nc(N2CCN(C(=O)[C@H](Cc3cc4ccccc4[nH]3)n3cc(C(N)CC(C)C)nn3)CC2)n1 (stereo partly drawn)	none (no result: ERAP1 HTS inh, S100A4 MyoIIA, CASP6 VEID inh, Ecoli rRNA inh)
CCCNC(=O)N1CC2(CN(C(=O)c3ccncc3)C2)c2c([nH]c3cc(OC)ccc23)[C@H]1CO	none (no result: ERAP1 HTS inh, S100A4 MyoIIA, CASP6 VEID inh, ARNT TACC3 PPI)
CCC(=O)Nc1ccc2c(c1)OC[C@@H](C)N(C(=O)Cc1ccccn1)C[C@H](C)[C@@H](OC)CN(C)C2=O	none (no result: CASP6 VEID inh)
Cc1ccc(N(C)S(=O)(=O)c2cccc(C(=O)Oc3ccc4c(C)cc(=O)oc4c3)c2)cc1	ARNT TACC3 PPI 53 (no result: PGC1a acetyl inh) | AlphaScreen ctr inactive
COc1ccc(NC(=O)N(C)C[C@H]2Oc3ccc(NC(=O)C4CC4)cc3C(=O)N([C@H](C)CO)C[C@H]2C)cc1	none
Nc1ncnc(Oc2cccc3cccnc23)c1[N+](=O)[O-]	ARNT TACC3 PPI 51 | AlphaScreen ctr inactive
CO[C@@H]1CN(C)C(=O)c2ccc(NC(=O)c3ccccn3)cc2OC[C@@H](C)N(Cc2ccccn2)C[C@H]1C	ARNT TACC3 PPI 95 (no result: ERAP1 HTS inh, S100A4 MyoIIA, CASP6 VEID inh, Ecoli rRNA inh) | AlphaScreen ctr 20µM
O=C(NCc1ccccc1)c1ccc2c(c1)OCCO2	none (no result: ERAP1 HTS inh, S100A4 MyoIIA, CASP6 VEID inh, Ecoli rRNA inh)
CO[C@H]1CN(C)C(=O)c2cc(NC(=O)Nc3ccccc3)ccc2OC[C@@H](C)N(C(=O)Nc2c(C)noc2C)C[C@H]1C	CASP6 VEID inh 35.8
Cc1cc(Cl)c2oc(C(=O)N(CCO)Cc3ccccc3)c(C)c2c1	none
CCC(=O)NC(C)c1cc(Cl)c2cccnc2c1O (stereo not drawn)	ARNT TACC3 PPI 60.7 (no result: CASP6 VEID inh, PGC1a acetyl inh) | AlphaScreen ctr 42.6µM
COC(=O)C(CC#Cc1ccc2c(c1)[C@]1(C(=O)N2)[C@H](c2ccc(OCCO)cc2)N2[C@H](c3ccccc3)[C@H](c3ccccc3)OC(=O)[C@H]2[C@@H]1C(=O)N1CCCCCCC1)C(=O)OC	ARNT TACC3 PPI 63.3 (no result: Ecoli rRNA inh) | AlphaScreen ctr inactive
Cc1nnc(N/N=C/c2ccc(-c3ccc(Br)cc3)o2)n1N	ARNT TACC3 PPI 51 | AlphaScreen ctr inactive
CC(=O)c1ccc(OCC(O)CN2CCN(Cc3ccc4c(c3)OCO4)CC2)cc1 (stereo not drawn)	none
CC(=O)N1c2ccc(S(=O)(=O)N(C)c3cc(C)ccc3C)cc2CC1C (stereo not drawn)	Ecoli rRNA inh -29.3

From PubChem BioAssay
